# Assay results pooled from the literature.
# Lines come from different studies, so protocols differ.
# Target: Dual specificity protein kinase CLK2 (CLK2, Homo sapiens, UniProt P49760)
Compound,test,setting,quantity,value
C=CC(=O)N1CCC[C@@H](n2nc(-c3ccc(Oc4ccccc4)cc3)c3c(N)ncnc32)C1,"enzyme activity, inhibitor",1 µM,inhibition,2%
CCCCC(=O)Nc1ccc(-c2ccc3ncn(CCC)c(=O)c3c2)cn1,"binding, competition with immobilised ligand",0.5 µM,remaining binding,100%
CC(C)S(=O)(=O)c1ccc2nccc(Nc3ccc4sc(C5CCCC5)nc4c3)c2c1,"enzyme activity, inhibitor",1 µM,activity vs control,105%
Cc1cc(O)c(-c2ccc([C@@H](C)CN(C)C)cc2)c2c1[nH]c(=O)c1sccc12,"enzyme activity, inhibitor",0.1 µM,inhibition,8.32%
C#Cc1cc(-c2cc(Nc3nc(N[C@@H](C)c4ccc(F)cn4)ncc3Cl)n[nH]2)ccc1C=O,"enzyme activity, inhibitor",0.2 µM,inhibition,47.4%
C[C@H]1CC[C@H](n2c3cnccc3c3cnc(Nc4ccc5c(n4)CCN(C(=O)CO)C5)nc32)CC1,cell-free assay,1 µM,remaining signal,1%
CO[C@@H]1[C@H](N(C)C(=O)c2ccccc2)C[C@H]2O[C@]1(C)n1c3ccccc3c3c4c(c5c6ccccc6n2c5c31)C(=O)NC4,"enzyme activity, inhibitor",1 µM,inhibition,54%
Cc1ccc(NC(=O)c2ccnc(C(F)(F)F)c2)cc1-c1cc(OCCO)nc(N2CCOCC2)c1,binding,1 µM,remaining binding,100%
C1=C/COCc2cc(ccc2OCCN2CCCC2)Nc2nccc(n2)-c2cccc(c2)COC/1,binding,0.1 µM,remaining binding,47%
